This is a sample that favours compounds with a hit; in the whole collection about 1.6% have one here.
C8 TRAIL sens: viability loss with TRAIL in NB7+C8 cells, primary screen, TRAIL sensitizer project, cell-based, ATPlite luminescence. inhibition (viability loss, TRAIL sensitization), % at 10 µM. 360,000 tested, 1% active. AID 624354, 2012;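 active = compounds causing at least 50% loss of cell viability in the single-dose screen, relative to plate controls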
FLuc inh counter: firefly luciferase enzyme inhibitors, primary screen, artefact control for luciferase-based inhibitor screens, biochemical, luminescence, ATPLite; Luciferin 4-monooxygenase (Photinus pyralis), P08659; 10 min; inhibition, % at 10 µM; 200,000 tested, 1.5% active;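 active = inhibition above about 50% when tested at 10 µM, limit read from the data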
Target sequence (P08659 whole entry, looked up): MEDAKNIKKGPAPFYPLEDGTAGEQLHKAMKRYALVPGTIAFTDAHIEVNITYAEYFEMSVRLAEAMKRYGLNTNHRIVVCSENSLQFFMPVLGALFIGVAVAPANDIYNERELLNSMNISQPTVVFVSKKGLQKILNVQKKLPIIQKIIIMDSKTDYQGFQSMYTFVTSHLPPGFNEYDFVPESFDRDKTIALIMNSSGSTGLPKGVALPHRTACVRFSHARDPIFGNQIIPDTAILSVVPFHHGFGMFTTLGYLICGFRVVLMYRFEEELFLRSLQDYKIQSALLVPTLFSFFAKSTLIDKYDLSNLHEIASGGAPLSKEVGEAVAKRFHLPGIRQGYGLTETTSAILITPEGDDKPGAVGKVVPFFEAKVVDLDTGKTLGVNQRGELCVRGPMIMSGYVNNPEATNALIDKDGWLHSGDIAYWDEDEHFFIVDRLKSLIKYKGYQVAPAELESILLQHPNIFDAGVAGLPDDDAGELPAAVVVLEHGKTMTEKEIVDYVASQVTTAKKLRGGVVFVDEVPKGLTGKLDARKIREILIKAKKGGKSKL
PPC-1+TRAIL kill: compounds killing PPC-1 cancer cells with TRAIL present, primary screen, TRAIL potentiator project, ATPLite luminescence, uHTS. AID 1443, 2008. cell killing (% activity), % at 4 µM or 5 µM. 220,000 tested, 0.41% active. PPC-1 cells + TRAIL, ATPLite viability luminescence;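 active = cell killing above 50% in the first pass at 4 µM, then a duplicate retest at 5 µM averaging 50% or more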;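 note: plate controls were cells with TRAIL plus DMSO for no effect and medium-only wells lacking cells for full effect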
FLuc act counter: FLuc activators, initial screening, artefact control for FLuc-dependent activation tests, biochemical, ATPlite luminescence; 200,000 tested, under 10 active; Luciferin 4-monooxygenase (Photinus pyralis), P08659; ATPlite luciferase biochemical, 10 min; 0 = ATP-free wells, 1 = DMSO control; AID 1027, 2008; activation factor at 10 µM;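 active = luciferase activation factor, scaled between plate controls, of at least 2 with compound at 10 µM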
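System: luciferase plus luciferin reagent, cell-free; medium: PBS as buffer for the ATP substrate; dosing: test compounds dosed from 2 mM stocks in 100% DMSO; timing: 10 min post-reagent at room temperature; measured by: luminescence measurement of luciferase light output; evaluation: luciferase activation, seen as luminescence increase over controls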
The depositor's hits bear a star.

How did CC1CCC(C(C)C)C(OC(=O)Cn2c(COc3ccccc3)[n+](C)c3ccccc32)C1 (stereo not given) do in these assays?
C8 TRAIL sens: 53*; PPC-1+TRAIL kill: 9

How did C=CCn1c(O)c(C(CC)=NCc2cc(OC)cc(OC)c2)c(=O)[nH]c1=O do in these assays?
C8 TRAIL sens: 50*; FLuc inh counter: 0; PPC-1+TRAIL kill: 20; FLuc act counter: 1

What do the screens show for `CN1/C(=C\C=C\C2=[N+](C)c3ccc4ccccc4c3C2(C)C)C(C)(C)c2ccccc21`?
FLuc inh counter: 41; PPC-1+TRAIL kill: 66*; FLuc act counter: 0.6

How did CC(CC(C#N)(c1ccccc1)c1ccccc1)N1CCOCC1 (stereo not given) do in these assays?
C8 TRAIL sens: -9

What do the screens show for `CC[C@H](C)[C@@H]1NC(=O)CNC(=O)c2csc(n2)[C@H](C(C)(C)O)OC(=O)C(C)(C)[C@H](CCCC(C)(Cl)Cl)OC(=O)c2csc1n2`?
C8 TRAIL sens: 50*

Results for CC(=O)OC1CC2OC3C=C(C)CCC3(C)C1(C)C21CO1 (stereo not given) ?
C8 TRAIL sens: 58*

Results for O=[N+]([O-])c1ccc(Cl)c([N+](=O)[O-])c1 ?
C8 TRAIL sens: 81*

What do the screens show for `c1ccc2sc(NC3=NCCN3)nc2c1`?
C8 TRAIL sens: -2; FLuc inh counter: 10; PPC-1+TRAIL kill: 20; FLuc act counter: 0.9

Results for C=C1C(=O)O[C@@H]2C[C@@H](C)[C@@H]3C=CC(=O)[C@@]3(C)[C@@H](OC(=O)CC(=O)O[C@H]3[C@@H]4C(=C)C(=O)O[C@@H]4C[C@@H](C)[C@@H]4C=CC(=O)[C@]43C)[C@H]12 ?
C8 TRAIL sens: 95*; PPC-1+TRAIL kill: -17

How did COC(=O)C1=C(c2ccc(Cl)c(C(F)(F)F)c2)C[C@@H]2CC[C@H]1N2C(=O)NCc1ccco1 do in these assays?
C8 TRAIL sens: -3

Results for CNC(=O)Oc1ccccc1C1CCCCC1 ?
C8 TRAIL sens: -20

How did Cc1cccc(OP(=O)(NCc2ccccc2)Oc2cccc(C)c2)c1 do in these assays?
C8 TRAIL sens: -1; FLuc inh counter: -6; PPC-1+TRAIL kill: 1; FLuc act counter: 1.1

How did CCN1CCN(CC(c2ccccc2)c2ccccc2)CC1 do in these assays?
C8 TRAIL sens: 8

How did O=C(O)c1ccc(-[n+]2c(-c3ccccc3)cc(-c3ccccc3)cc2-c2ccccc2)cc1 do in these assays?
C8 TRAIL sens: 4

What do the screens show for `CN1/C(=C\C=C2C(=O)NC(=O)NC2=O)C(C)(C)c2ccccc21`?
C8 TRAIL sens: -4; FLuc inh counter: -4; PPC-1+TRAIL kill: 1; FLuc act counter: 1

What do the screens show for `CCN1/C(=C/C=C/C2=[N+](CC)c3ccccc3C2(C)C)C(C)(C)c2ccccc21`?
C8 TRAIL sens: 71*

Results for Cc1ccccc1-[n+]1c(-c2ccccc2)cc(-c2ccccc2)cc1-c1ccccc1 ?
C8 TRAIL sens: 67*

How did CN(C)C(Cc1ccccc1)C(=O)c1ccccc1 (stereo not given) do in these assays?
C8 TRAIL sens: 9; FLuc inh counter: 2; PPC-1+TRAIL kill: 29; FLuc act counter: 1

Results for CN(C)CC(C(=O)Cc1ccccc1)c1ccccc1 (stereo not given) ?
C8 TRAIL sens: 63*

How did CCCN(CC1CC1)CC(O)c1ccccc1 (stereo not given) do in these assays?
C8 TRAIL sens: -10

Results for CCOC(=O)[C@]12Cc3ccc(C)cc3[C@H]1N(C1CCCCC1)C(=O)c1cc(OC)ccc12 ?
C8 TRAIL sens: 95*

How did CCOC(=O)[C@]12Cc3cc(Cl)ccc3[C@H]1N(C1CCCCC1)C(=O)c1cc(OC)ccc12 do in these assays?
C8 TRAIL sens: 96*

How did CCCC12CN3CC(CCC)(CN(C1)C3c1ccccn1)C2=O (stereo not given) do in these assays?
C8 TRAIL sens: 6; FLuc inh counter: -6; PPC-1+TRAIL kill: 46; FLuc act counter: 1.1

How did Clc1ccc(COC(Cn2ccnc2)c2ccc(Cl)cc2Cl)cc1 (stereo not given) do in these assays?
C8 TRAIL sens: 6; FLuc inh counter: -5; PPC-1+TRAIL kill: 4; FLuc act counter: 1

What do the screens show for `CC12CCC(O)CC1CCC1C2CCC2(C)C(C3=CC(=O)OC3)CCC12O` (stereo not given)?
C8 TRAIL sens: 64*

Screens: PubChem, Sanford-Burnham Center for Chemical Genomics
